Hits are enriched below; roughly 2.7% of the tested compounds scored in any of these assays.
HTRA1 inhibitor – blocks human HTRA1 serine peptidase | Q92743 | recombinant HTRA1, FP-rhodamine activity-based probe, fluorescence polarization | inhibition, % at 5.96 µM | 0.5% of 340,000 active | AID 504803; in the data active = inhibition above about 36%;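 also: 0% = enzyme with DMSO and 100% = wells lacking enzyme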
TCR CD3 inh – inhibitors of human TCR-CD3 interaction; TAMRA-labeled TCR probe fluorescence, biochemical; inhibition, % at 9.4 µM; 0.37% of 360,000 active; in the data active = inhibition above about 19%;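 also: recombinant mutant TCR 2C K166C tagged with TAMRA read by polarization; 0% = receptor in buffer alone and 100% = receptor with positive control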
PRMT1 inh – inhibitors of human PRMT1 | inhibition, % at 2.79 µM | recombinant PRMT1, activity-based probe fluorescence polarization | 1.3% of 370,000 active | Q99873 | AID 652257;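 active = inhibition above about 21% made by adding two undisclosed values, limit read from the data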
mABHD4 FP – ABHD4 (mouse) inhibition, primary FP screen | purified mABHD4, FP-Rh probe fluorescence polarization | inhibition, % at 8.92 µM | 0.54% of 370,000 active | AID 720543;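 active = inhibition exceeding the mean over every tested compound plus 3 SD, cut at about 30% in these data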;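 also: 0% = plate median of compound wells and 100% = S159A mutant with DMSO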
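Test system: mABHD4 protein | Buffer or medium: HEPES pH 7.0 buffer, 150 mM NaCl, 0.01% Pluronic F-127 | Probe or stimulus: FP-Rh fluorescent activity-based probe, added after compound pre-incubation | Timing: Pre-incubation 45 min, probe exposure 60 min, at 25 °C | Technique: Fluorescence polarization, excitation 525 nm, emission 598 nm, BODIPY TMR filters | Repeats: Single well per compound (singlicate)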
SIAE primary – human SIAE inhibition, primary screen; SIAE FP-Rh probe binding, fluorescence polarization; Q9HAT2; inhibition, % at 9.66 µM; 0.69% of 370,000 active;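 active = inhibition above a cutoff: mean of compounds within the control limits plus 3 SD of those, cut at about 17% in these data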;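 also: 0% = plate median of compound wells and 100% = probe without SIAE protein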
Target sequence (Q9HAT2 whole entry, looked up): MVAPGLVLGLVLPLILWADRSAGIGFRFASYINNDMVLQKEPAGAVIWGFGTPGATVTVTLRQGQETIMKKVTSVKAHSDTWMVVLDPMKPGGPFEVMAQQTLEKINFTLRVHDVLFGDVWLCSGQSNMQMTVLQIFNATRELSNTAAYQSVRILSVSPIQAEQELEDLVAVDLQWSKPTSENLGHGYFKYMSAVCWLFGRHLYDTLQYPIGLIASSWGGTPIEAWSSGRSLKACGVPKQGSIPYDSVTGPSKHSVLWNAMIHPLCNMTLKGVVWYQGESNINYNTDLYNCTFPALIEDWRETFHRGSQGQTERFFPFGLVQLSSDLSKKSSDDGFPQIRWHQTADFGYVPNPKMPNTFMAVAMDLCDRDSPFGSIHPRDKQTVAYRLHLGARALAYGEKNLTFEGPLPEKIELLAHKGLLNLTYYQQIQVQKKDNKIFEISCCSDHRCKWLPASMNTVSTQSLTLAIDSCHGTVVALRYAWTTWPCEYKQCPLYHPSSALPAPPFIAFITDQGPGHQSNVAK
PRMT1 inh conf – confirmation of human PRMT1 inhibitors; shares compounds with PRMT1 inh; recombinant His-PRMT1, activity-based probe fluorescence polarization; inhibition, % at 2.79 µM; 42% of 3,300 active;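 active = mean inhibition across replicates above the hit cutoff derived for the earlier primary screen, cut at about 22% in these data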
The depositor's hits bear a star; · = no result shown.

SMILES	HTRA1 inhibitor	TCR CD3 inh	PRMT1 inh	mABHD4 FP	SIAE primary	PRMT1 inh conf
CC(C)CN(CC(C)C)C(=O)c1ccc2c(c1)NC(=O)C(C)(C)O2	·	·	2.5	8.8	2.4	·
O=C1CCC(NC(=O)Cc2ccccc2)C(=O)N1 (stereo not given)	·	-7.0	11.2	6.0	4.9	·
Cc1cccc(/C=N/n2c(COc3ccccc3)n[nH]c2=S)c1	4.1	-6.4	27.8*	-15.8	4.3	13.1
CCN1CCN(C(=S)c2ccc(Cl)cc2)CC1	-1.5	-0.9	84.5*	0.2	8.1	90.2*
COc1ccc(-c2ccc(CCC(=O)O)o2)cc1	-8.4	-1.5	57.5*	-1.1	9.7	5.5
Cc1c(NC(=S)NC(=O)c2cccc([N+](=O)[O-])c2)c(=O)n(-c2ccccc2)n1C	3.5	-1.5	-1.3	1.3	12.0	·
Nc1c(C(=O)c2ccccc2)sc2nsc(SCCN3CCCC3)c12	0.3	0.2	26.8*	8.6	1.8	12.1
CC(=O)CCC(=O)OCC(=O)Nc1ccc(SC(F)F)cc1	1.0	-0.8	27.4*	0.7	-0.1	24.2*
C=CCNC(=O)Nc1ccc2c(c1)[C@@]1(CC(=O)N(CC(C)C)C1c1ccccc1)C(=O)N2C (stereo not given in full)	·	·	-5.6	0.5	0.2	·
COc1cccc(-c2nnc(-c3ccc4ccccc4c3)o2)c1	-24.9	-3.5	-5.0	-33.7	-58.8	·
COc1ccc(OC)c(CN2CCN(C(=O)c3cc(S(=O)(=O)N4CCOCC4)ccc3C)CC2)c1	·	0.0	0.0	0.7	-2.1	·
O=C1c2ccccc2C(=Cc2cccnc2)c2ccccc21	28.7	-0.8	7.0	16.2	6.0	·
C=CCNc1cccc2c1S(=O)(=O)N[C@@H](CC(C)C)CO2	·	8.9	1.7	-5.2	1.7	·
O=C(Cn1sc2ccccc2c1=O)Nc1ccccc1	-1.3	4.9	86.7*	10.1	5.1	89.5*
COc1ccc(-n2nnc3c(=O)n(CC(=O)N4CCCC4)cnc32)cc1	3.9	1.9	2.7	-4.2	0.6	·
N#Cc1c(-c2ccc(Cl)cc2)nc2n(c1=O)CCCS2	-12.9	-6.6	2.2	-5.8	1.4	·
O=C(c1ccccc1)N1CCN(C(=O)c2nn3c(C(F)(F)F)cc(-c4ccccc4)nc3c2Br)CC1	3.1	-1.5	1.3	5.5	-0.2	·
O=c1[nH]c2cc3c(cc2cc1CN(Cc1cccs1)Cc1nnnn1Cc1ccco1)OCCO3	2.6	2.9	57.6*	5.2	3.8	33.4*
CC1CC2=C(NC(=S)NC2c2ccccc2F)/C(=C/c2ccccc2F)C1 (stereo not given)	-19.6	-6.8	49.5*	5.8	8.8	10.3
CC(C)(C)c1cc(C(=S)N2CCN(CCO)CC2)cc(C(C)(C)C)c1O	3.5	-9.8	27.1*	0.8	4.3	18.5
CC1CCC2C(=O)N(c3cccc(OS(=O)(=O)c4ccccc4)c3)C(=O)C2C1 (stereo not given)	0.3	-7.4	1.2	1.6	-0.9	·
Cc1ccc(C(CC(=O)c2ccc(Cl)cc2)C(=O)O)cc1 (stereo not given)	-2.8	0.6	0.4	-1.4	-2.5	·
O=S(=O)(/C=C/C=C/S(=O)(=O)c1ccccc1)c1ccccc1	-0.6	6.6	25.3*	2.4	-1.7	28.4*
O=C(OC1CCOC1=O)c1ccc2ncsc2c1 (stereo not given)	3.6	4.5	39.4*	-4.2	4.8	2.0
COC(=O)[C@]12C[C@H](CC(=O)N3CCN(C(=O)C4CC4)CC3)C(=O)N(Cc3ccccc3)C1=C[C@H](C1CCCC1)O[C@@H]2C	·	4.9	-1.0	7.3	-0.6	·
SMILES	HTRA1 inhibitor	TCR CD3 inh	PRMT1 inh	mABHD4 FP	SIAE primary	PRMT1 inh conf
Cc1[nH]n(-c2ccccc2)c(=S)c1C=Nc1cccc([N+](=O)[O-])c1	0.7	-0.9	95.3*	16.7	5.7	97.9*
O=c1[nH]c2cc3c(cc2cc1CN(Cc1ccccc1)Cc1nnnn1Cc1ccco1)OCCO3	-1.6	2.8	51.9*	-8.5	1.1	20.5
O=C(COC(=O)c1cc[n+]([O-])cc1)Nc1ccc(SC(F)F)cc1	-1.1	2.2	28.2*	-3.6	-8.7	19.2
O=Cc1cn(-c2ccccc2)nc1-c1ccccc1	-32.6	2.5	-2.1	-3.6	-2.8	·
CC1(C)Cc2c(C#N)c(N)sc(=S)c2CS1	14.8	3.5	30.7*	7.5	1.7	41.3*
COc1ccc(NCc2nnc(SCC(=O)Nc3cccc(C)c3)o2)cc1	-3.5	-5.9	36.7*	-5.8	3.7	28.7*
CCC(=O)/C=C1/Sc2ccccc2N1CC	7.0	-5.9	28.6*	26.0	10.2	26.8*
CCOc1ccc(C(=O)N/N=C(/C)C2C(=O)c3ccccc3C2=O)cc1	10.1	9.1	-0.9	10.4	3.7	·
